Drawing on ChEMBL document CHEMBL1128452, “Pseudodipeptide inhibitors of protein farnesyltransferase” (J Med Chem, 1995), this text covers IC50 and Cytotoxic endpoint for 26 compounds.

In general, IC50 refers to the point on the concentration scale where inhibition reaches its midpoint.

In assay [1] the target is Geranylgeranyl transferase type I (Bos taurus, UniProt P29702+Q5EAD5). The experiment in a line: Inhibition of bovine Geranylgeranyl transferase type I. In kind it is protein-complex assay.
In a further assay the test system is NIH3T3. The experiment in a line: Highest nontoxic concentration for cultured NIH 3T3 cells assessed by MTT staining. Format: functional, Mus musculus. The method in brief:
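NIH 3T3 cells exposed to compound for 48 h. Viability read by MTT staining. The value reported is the highest concentration the cells tolerated without toxicity.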

Assay [2] concerns the target Protein farnesyltransferase (Bos taurus, UniProt P29702+P49355). The experiment in a line: In vitro concentration required to reduce Farnesyltransferase catalyzed incorporation of [3H]FPP into recombinant Ha-Ras protein by 50%. Format: protein-complex assay. The method in brief: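 Farnesyltransferase was purified from bovine brain and used at ca. 1 nM. It was incubated with compound, [³H]FPP and recombinant Harvey-Ras. Total protein was acid-precipitated and Ras-bound label counted by scintillation. IC50 is the concentration halving incorporation relative to a no-inhibitor control. Values are mean ± SEM of the stated number of determinations, or a single determination estimated reliable within 2-fold.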

Molecules are shown by their SMILES. Peptide text beside a SMILES is read from it. * marks the point of attachment. NHPhenethyl = c1ccc(CCN*)cc1

With `CCC(C)[C@H](NC[C@@H](N)CS)C(=O)NCc1cccc(Cl)c1Cl` (stereo partly specified), the IC50 in assay [1] was determined as 6.8 µM; in assay [2] it was 23 nM. The Cytotoxic endpoint with NIH3T3 is 5 µM.
The like results for `CCC(C)[C@H](NC[C@@H](N)CS)C(=O)Nc1cccc(C)c1` (stereo partly specified) were, in that order, 6.2 µM, 46 nM and 25 µM.
For the compound `CCC(C)[C@H](NC[C@@H](N)CS)C(=O)Nc1ccc(C)cc1C` (stereo partly specified), the Cytotoxic endpoint with NIH3T3 is 5 µM. In assay [2], the IC50 was found to be 60 nM.
Turning to `CCC(C)[C@H](NC[C@@H](N)CS)C(=O)NCCCc1ccccc1` (stereo partly specified), in assay [2], the IC50 worked out at 350 nM.
As for `CCCC[C@H](NC[C@@H](N)CS)C(=O)NCc1ccccc1`, the IC50 in assay [2] came to 900 nM.
Take `CCC(C)[C@H](NC[C@@H](N)CS)C(=O)NCc1ccc(OC)cc1` (stereo partly specified): the Cytotoxic endpoint with NIH3T3 was determined as 50 µM. In addition, the IC50 in assay [2] was 660 nM.
The matching figures for `CCC(C)[C@H](NC[C@H](C)N)C(=O)NCCc1ccccc1` (stereo partly specified): more than 100 µM and more than 10000 nM.
The like results for `CC[C@H](C)[C@H](NC(=O)[C@@H](N)CS)C(=O)NCCc1ccccc1` (H-Cys-Ile-NHPhenethyl) were, in that order, more than 100 µM and 1000 nM.
In the case of `CCC(C)[C@H](NC[C@@H](N)CS)C(=O)NCCC(C)C` (stereo partly specified), half-maximal inhibition in assay [1] (IC50) required 100 µM.
Take `CCC(C)[C@@H](CNCCc1ccccc1)NC[C@@H](N)CS` (stereo partly specified): the Cytotoxic endpoint with NIH3T3 was found to be 10 µM.
On to `CC[C@H](NC[C@@H](N)CS)C(=O)NCc1ccccc1`, for which, in assay [2], the half-inhibitory concentration (IC50) was found to be 1100 nM.
For the compound `CCC(C)[C@H](NC[C@@H](N)CS)C(=O)NCCc1ccccc1` (stereo partly specified), the Cytotoxic endpoint with NIH3T3 worked out at 10 µM. Besides, the IC50 in assay [2] worked out at 707 nM.
As to `CCC(C)[C@H](NC[C@@H](N)CS)C(=O)Nc1ccccc1` (stereo partly specified), the IC50 in assay [2] came out at 70 nM.
As to `CCC[C@H](NC[C@@H](N)CS)C(=O)NCc1ccccc1`, the IC50 in assay [2] is 600 nM.
For the compound `CCC(C)[C@H](NC[C@@H](N)CS)C(=O)NC(CO)Cc1ccccc1` (stereo partly specified), in assay [2], the IC50 is 370 nM.
As for `CCC(C)[C@H](NC[C@@H](N)CS)C(=O)NCc1ccc(C)cc1C` (stereo partly specified), the IC50 is 30 µM in assay [1] and 120 nM in assay [2]. In the assay on NIH3T3, this compound returned a Cytotoxic endpoint of 10 µM.
On to `CCC(C)[C@H](NC[C@@H](N)CS)C(=O)NCc1ccccc1` (stereo partly specified), for which the IC50 stood at 86 µM in assay [1] and 450 nM in assay [2].
For the compound `C[C@H](NC[C@@H](N)CS)C(=O)NCc1ccccc1`, the IC50 in assay [2] came to 2000 nM.
As for `CCC(C)[C@H](NC[C@@H](N)CS)C(=O)NCc1cccc(C)c1` (stereo partly specified), the Cytotoxic endpoint with NIH3T3 worked out at 25 µM. Moreover, the IC50 in assay [2] is 1000 nM.
On to `CCC(C)[C@H](NC[C@@H](N)CS)C(=O)Nc1cccc(C)c1C` (stereo partly specified), for which the IC50 in assay [1] was 8.2 µM; in assay [2] it was 40 nM. Besides, the Cytotoxic endpoint with NIH3T3 is 10 µM.
With `CCC(C)[C@H](NC(=O)CCS)C(=O)NCCc1ccccc1` (stereo partly specified), the Cytotoxic endpoint with NIH3T3 is 10 µM. Also, the IC50 in assay [2] is more than 10000 nM.
With `CCC(C)[C@@H](CNCCc1ccccc1)NC(=O)[C@@H](N)CS` (stereo partly specified), the IC50 in assay [2] was determined as 9000 nM.
`CCC(C)[C@H](NC[C@@H](N)CS)C(=O)N(C)Cc1ccccc1` (stereo partly specified): in assay [2], the IC50 came out at 945 nM.
In the case of `CCC(C)[C@H](NC[C@@H](N)CS)C(=O)NCc1ccc(Cl)cc1Cl` (stereo partly specified), the values for the IC50 in assay [1] and in assay [2] were 10 µM and 97 nM, respectively. Further, the Cytotoxic endpoint in the assay with NIH3T3 came out at 10 µM.
As for `CCCCN(Cc1ccccc1)C(=O)[C@@H](NC[C@@H](N)CS)C(C)CC` (stereo partly specified), the IC50 in assay [2] turned out to be 1300 nM.
`CCC(C)[C@H](NC[C@@H](N)CS)C(=O)NCc1ccc(S(N)(=O)=O)cc1` (stereo partly specified): the IC50 in assay [1] stood at 21 µM; in assay [2], 400 nM. For the same compound, the Cytotoxic endpoint in the assay with NIH3T3 is 100 µM.
